Measurements from ChEMBL document CHEMBL1124697, “A new family of water-soluble, third generation antitumor platinum complexes” (J Med Chem, 1989).
Where “and” joins values, the source holds several entries; their conditions need not be identical. Equal values may be shown once.

Key:
[1] = system: Colon 26; experiment: Percent in life span when compound administered at 6.2 mg/kg against Colon 26 cells in balb/C mice; type: functional, organism-based; parameters: dose 6.2 mg/kg; conditions: Mus musculus
Procedure, shortened: (§1)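 Colon 26 in Balb/C mice. Test agents given ip on days 1, 5 and 9 relative to tumor inoculation; mice observed 30 days. Median % increase in life span at optimal dose, with % survivors noted; ILS ≥25% over controls required for activity; ILS or body weight reduced ≥15% versus controls rated toxic.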

[2] = system: Colon 26; experiment: Percent survivors when compound administered at 6.2 mg/kg against Colon 26 cells in balb/C mice; type: functional, organism-based; parameters: dose 6.2 mg/kg; conditions: Mus musculus
Procedure, shortened: (§2)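 Colon 26 tumor in Balb/C mice. Dosing ip on days 1, 5 and 9 after tumor inoculation, with a 30-day observation period. Readouts are median % increase in life span over control mice and % survivors, given at the optimal dose. Activity threshold is ILS ≥25%. A ≥15% drop in ILS or body weight is rated toxic.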

[3] = system: L1210; experiment: Percent survivors when compound administered at 12.5 mg/kg against L1210 leukemia cells in BDF1 mice; type: functional, organism-based; parameters: dose 12.5 mg/kg; conditions: Mus musculus
Procedure, shortened: (§3)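 BDF1 mice inoculated with P388, L1210 or cisplatin-resistant L1210 leukemia. Compound given ip on days 1, 5 and 9 relative to tumor inoculation, and mice observed for 30 days. Median % increase in life span over controls and % survivors are reported at the optimal dose. Activity requires ILS ≥25%. Toxicity is rated when ILS or body weight is reduced by ≥15%.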

[4] = system: P388; experiment: Percent survivors when compound administered at 25.5 mg/kg against P388 leukemia cells in BDF1 mice; type: functional, organism-based; parameters: dose 25.5 mg/kg; conditions: Mus musculus; procedure, shortened: as §3
[5] = system: P388; experiment: Percent increase in life span when compound administered at 25.5 mg/kg against P388 leukemia cells in BDF1 mice; type: functional, organism-based; parameters: dose 25.5 mg/kg; conditions: Mus musculus
Procedure, shortened: (§4)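 BDF1 mice bearing P388, L1210 or cisplatin-resistant L1210 leukemia; ip dosing on days 1, 5 and 9 relative to tumor inoculation, 30-day observation. Median % ILS over controls at optimal dose plus % survivors; ≥25% ILS counted as active, ≥15% reduction in ILS or body weight over controls rated toxic.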

[6] = system: B16; experiment: Percent increase in life span when compound administered at 0.4 mg/kg against B-16 melanoma cells in […] mice; type: functional, organism-based; parameters: dose 0.4 mg/kg; conditions: Mus musculus
Procedure, shortened: (§5)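 B-16 melanoma in […] mice; compounds given ip daily on days 1–9 relative to tumor inoculation, animals followed 60 days. Read-out median % increase in life span over controls at optimal dose with % survivors; activity threshold ILS ≥25%; ≥15% reduction in ILS or body weight versus controls rated toxic.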

[7] = system: Colon 26; experiment: Percent in life span when compound administered at 3.1 mg/kg against Colon 26 cells in balb/C mice; type: functional, organism-based; parameters: dose 3.1 mg/kg; conditions: Mus musculus; procedure, shortened: as §1
[8] = system: Colon 26; experiment: Percent survivors when compound administered at 3.1 mg/kg against Colon 26 cells in balb/C mice; type: functional, organism-based; parameters: dose 3.1 mg/kg; conditions: Mus musculus; procedure, shortened: as §2
[9] = system: P388; experiment: Percent survivors when compound administered at 6.2 mg/kg against P388 leukemia cells in BDF1 mice; type: functional, organism-based; parameters: dose 6.2 mg/kg; conditions: Mus musculus; procedure, shortened: as §3
[10] = system: P388; experiment: Percent increase in life span when compound administered at 6.2 mg/kg against P388 leukemia cells in BDF1 mice; type: functional, organism-based; parameters: dose 6.2 mg/kg; conditions: Mus musculus; procedure, shortened: as §4
[11] = system: P388; experiment: Percent survivors when compound administered at 12.5 mg/kg against P388 leukemia cells in BDF1 mice; type: functional, organism-based; parameters: dose 12.5 mg/kg; conditions: Mus musculus; procedure, shortened: as §3
[12] = system: P388; experiment: Percent increase in life span when compound administered at 12.5 mg/kg against P388 leukemia cells in BDF1 mice; type: functional, organism-based; parameters: dose 12.5 mg/kg; conditions: Mus musculus; procedure, shortened: as §4
[13] = system: B16; experiment: Percent increase in life span when compound administered at 12.5 mg/kg against B-16 melanoma cells in […] mice; type: functional; conditions: Mus musculus
Procedure, shortened: (§6)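 Median % increase in life span versus controls and % survivors are recorded at the optimal dose. ILS ≥25% counts as active, and a ≥15% reduction in ILS or body weight counts as toxic.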

[14] = system: B16; experiment: Percent increase in life span when compound administered at 25 mg/kg against B-16 melanoma cells in […] mice; type: functional, organism-based; parameters: dose 25 mg/kg; conditions: Mus musculus; procedure, shortened: as §5
[15] = system: B16; experiment: Percent survivors when compound administered at 12.5 mg/kg against B-16 melanoma cells in […] mice; type: functional; conditions: Mus musculus; procedure, shortened: as §6
[16] = system: B16; experiment: Percent survivors when compound administered at 25 mg/kg against B-16 melanoma cells in […] mice; type: functional, organism-based; parameters: dose 25 mg/kg; conditions: Mus musculus; procedure, shortened: as §6
[17] = system: Colon 26; experiment: Percent in life span when compound administered at 100 mg/kg againstColon 26 cells in balb/C mice; type: functional, organism-based; parameters: dose 100 mg/kg; conditions: Mus musculus; procedure, shortened: as §1
[18] = system: Colon 26; experiment: Percent survivors when compound administered at 50 mg/kg againstColon 26 cells in balb/C mice; type: functional, organism-based; parameters: dose 50 mg/kg; conditions: Mus musculus; procedure, shortened: as §2
[19] = system: Colon 26; experiment: Percent survivors when compound administered at 100 mg/kg againstColon 26 cells in balb/C mice; type: functional, organism-based; parameters: dose 100 mg/kg; conditions: Mus musculus; procedure, shortened: as §2
[20] = system: L1210; experiment: Percent survivors when compound administered at 50 mg/kg against L1210 leukemia cells in BDF1 mice; type: functional, organism-based; parameters: dose 50 mg/kg; conditions: Mus musculus; procedure, shortened: as §3
[21] = system: L1210; experiment: Percent increase in life span when compound administered at 50 mg/kg against L1210 leukemia cells in BDF1 mice; type: functional, organism-based; parameters: dose 50 mg/kg; conditions: Mus musculus; procedure, shortened: as §4
[22] = system: L1210; experiment: Percent increase in life span when compound administered at 50 mg/kg against L1210 cisplatin resistant leukemia cells in BDF1 mice; type: functional, organism-based; parameters: dose 50 mg/kg; conditions: Mus musculus; procedure, shortened: as §4
[23] = system: L1210; experiment: Percent survivors when compound administered at 50 mg/kg against L1210 cisplatin resistant leukemia cells in BDF1 mice; type: functional, organism-based; parameters: dose 50 mg/kg; conditions: Mus musculus; procedure, shortened: as §3
[24] = Water solubility was determined; type: ADME; conditions: buffer
[25] = system: P388; experiment: Percent survivors when compound administered at 200 mg/kg against P388 leukemia cells in BDF1 mice; type: functional, organism-based; parameters: dose 200 mg/kg; conditions: Mus musculus; procedure, shortened: as §3
[26] = system: P388; experiment: Percent increase in life span when compound administered at 200 mg/kg against P388 leukemia cells in BDF1 mice; type: functional, organism-based; parameters: dose 200 mg/kg; conditions: Mus musculus

In the case of “Platinum:8,8-Dichloro-1,3-dioxa-7,9-diaza-spiro[4.5]decane”, the Increase [1] was 50%, the Survivors [2] was 0% and the Survivors [3] was 0%. For the same substance, the Survivors [4] was 0% and the Increase [5] was 160%.
“Platinum:9,9-Dichloro-2,4-dioxa-8,10-diaza-spiro[5.5]undecane” gave an Increase [6] of 27%, an Increase [7] of 41% and a Survivors [8] of 0%. For the same substance, the Survivors [9] was 3% and the Increase [10] was 173%.
In the case of “Platinum:9,9-Dichloro-3-methyl-2,4-dioxa-8,10-diaza-spiro[5.5]undecane”, the Survivors [11] was 1% and the Increase [12] was 136%.
With “Platinum:Formic acid 9-formyloxy-2,4-dioxa-8,10-diaza-spiro[5.5]undec-9-yl ester” the Increase [13] was 61%, the Increase [14] was 64% and 84% and the Survivors [15] was 3%. It also gave a Survivors [16] of 0%, an Increase [17] of 127% and a Survivors [18] of 0%. The Survivors [19] was 3%, the Survivors [20] was 50% and the Increase [21] was 172%. It also gave an Increase [22] of 168% and a Survivors [23] of 33%.
Substance “Platinum:Formic acid 9-formyloxy-3-methyl-2,4-dioxa-8,10-diaza-spiro[5.5]undec-9-yl ester [listing 1 of 2 here]” has a Water solubility [24] of 100 mg/mL.
Work on “Platinum:Formic acid 9-formyloxy-3-methyl-2,4-dioxa-8,10-diaza-spiro[5.5]undec-9-yl ester [listing 2 of 2 here]” yielded an Increase [14] of 62%, a Survivors [16] of 0% and a Survivors [25] of 5%. It also gave an Increase [26] of 173%.
